Test results: ChEMBL document CHEMBL1152649, “Synthesis, cytotoxicity and human telomerase inhibition activities of a series of 1,2-heteroannelated anthraquinones and anthra[1,2-d]imidazole-6,11-dione homologues” (2009)

Experiments:
Type in all cases: functional
BT-549 = assay: Antiproliferative activity against human BT549 cells assessed as cell growth at 10 uM; details: read-out: Activity
How it was run: (§1)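 NCI 60 cell line panel, single-dose screen (10^-5 M) run by the developmental therapeutics program protocol. Results are given as growth percent of treated cells relative to untreated control cells for each line.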

M14 = assay: Growth inhibition of human M14 cells
How it was run: (§2)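 NCI 60 cancer cell line screen run per the Developmental Therapeutics Program protocol. Dose–response curves were plotted against log10 drug concentration for each cell line within its subpanel, and mean graph midpoint values were calculated.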

MOLT-4 = assay: Growth inhibition of human MOLT4 cells; how it was run: as §2
COLO 205 = assay: Growth inhibition of human COLO205 cells; how it was run: as §2
SK-MEL-5 = assay: Growth inhibition of human SK-MEL-5 cells
How it was run: (§3)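 Assayed in the NCI 60 human cancer cell line panel under the Developmental Therapeutics Program protocol. For each line, dose–response curves were plotted against log10 drug concentration. In the one-dose screen at 10^-5 M, growth was given as percent of untreated control cells, and mean graph midpoint values were averaged.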

SNB-19 = assay: Growth inhibition of human SNB19 cells; how it was run: as §3
RXF 393 [1] = assay: Antiproliferative activity against human RXF393 cells assessed as cell growth at 10 uM; details: read-out: Activity; how it was run: as §1
DU-145 = assay: Growth inhibition of human DU145 cells; how it was run: as §2
OVCAR-5 = assay: Growth inhibition of human OVCAR5 cells; how it was run: as §2
786-0 = assay: Growth inhibition of human 786-0 cells; how it was run: as §2
EKVX = assay: Growth inhibition of human EKVX cells; how it was run: as §2
K562 = assay: Growth inhibition of human K562 cells; how it was run: as §2
PC-3 = assay: Growth inhibition of human PC3 cells; how it was run: as §3
RXF 393 [2] = assay: Growth inhibition of human RXF393 cells; how it was run: as §3
A498 = assay: Growth inhibition of human A498 cells; how it was run: as §2
SK-MEL-2 = assay: Growth inhibition of human SK-MEL-2 cells; how it was run: as §3
SF-268 = assay: Growth inhibition of human SF268 cells; how it was run: as §3
HOP-92 = assay: Growth inhibition of human HOP92 cells; how it was run: as §2
MDA-MB-468 = assay: Antiproliferative activity against human MDA-MB-468 cells assessed as cell growth at 10 uM; details: read-out: Activity; how it was run: as §1
CCRF-CEM = assay: Growth inhibition of human CCRF-CEM cells; how it was run: as §2
IGROV-1 = assay: Antiproliferative activity against human IGROV1 cells assessed as cell growth at 10 uM; details: read-out: Activity; how it was run: as §1
U-251 = assay: Growth inhibition of human U251 cells; how it was run: as §3
HCT-15 = assay: Growth inhibition of human HCT15 cells; how it was run: as §2
NCI-H226 = assay: Growth inhibition of human NCI-H226 cells; how it was run: as §2
MCF7 = assay: Growth inhibition of human MCF7 cells; how it was run: as §2
SNB-75 = assay: Growth inhibition of human SNB75 cells; how it was run: as §3
KM12 = assay: Growth inhibition of human KM12 cells; how it was run: as §2
SN12C = assay: Growth inhibition of human SN12C cells; how it was run: as §3
NCI-H23 = assay: Growth inhibition of human NCI-H23 cells; how it was run: as §2
UACC-257 = assay: Growth inhibition of human UACC257 cells; how it was run: as §3
SF-295 = assay: Growth inhibition of human SF295 cells; how it was run: as §3
HOP-62 = assay: Growth inhibition of human HOP62 cells; how it was run: as §2
SK-OV-3 = assay: Growth inhibition of human SKOV3 cells; how it was run: as §3
SF-539 = assay: Growth inhibition of human SF539 cells; how it was run: as §3
NCI/ADR-RES = assay: Growth inhibition of human NCI/ADR-RES cells; how it was run: as §2
UO-31 = assay: Growth inhibition of human UO31 cells; how it was run: as §3
T47D = assay: Growth inhibition of human T47D cells; how it was run: as §3
LOX IMVI = assay: Growth inhibition of human LOXIMVI cells; how it was run: as §2
[3] = read-out: LC50 (the source's name)

Cc1ccc(-c2nc3ccc4c(c3[nH]2)C(=O)c2ccccc2C4=O)cc1
growth at 10 µM (BT-549): 94.1%

O=C1c2ccccc2C(=O)c2c1ccc1nsnc21
GI50 (M14): 2.15 µM
TGI (M14): 4.85 µM
CC50 (M14; [3]): > 100 µM
GI50 (MOLT-4): 0.49 µM
TGI (MOLT-4): 1.84 µM
CC50 (MOLT-4; [3]): 4.71 µM
GI50 (COLO 205): 13.4 µM
TGI (COLO 205): 28.9 µM
CC50 (COLO 205; [3]): 62.4 µM
GI50 (SK-MEL-5): 1.58 µM
TGI (SK-MEL-5): 2.92 µM
CC50 (SK-MEL-5; [3]): 5.41 µM
GI50 (SNB-19): 2.28 µM
TGI (SNB-19): 5.82 µM
CC50 (SNB-19; [3]): 26 µM
growth at 10 µM (RXF 393 [1]): 20.1%
GI50 (DU-145): 1.67 µM
TGI (DU-145): 3.24 µM
CC50 (DU-145; [3]): 6.27 µM
GI50 (OVCAR-5): 1.91 µM
TGI (OVCAR-5): 4.11 µM
CC50 (OVCAR-5; [3]): 8.84 µM
GI50 (786-0): 6.17 µM
TGI (786-0): 19.3 µM
CC50 (786-0; [3]): 50.4 µM
GI50 (EKVX): 1.55 µM
TGI (EKVX): 3.45 µM
CC50 (EKVX; [3]): 7.66 µM
GI50 (K562): 1.92 µM
LC50 (K562): 41.2 µM
TGI (K562): 15.9 µM
GI50 (PC-3): 3.23 µM
TGI (PC-3): > 100 µM
CC50 (PC-3; [3]): > 100 µM
GI50 (RXF 393 [2]): 1.75 µM
TGI (RXF 393 [2]): 4.4 µM
CC50 (RXF 393 [2]; [3]): 14.6 µM
GI50 (A498): 12.4 µM
TGI (A498): 25.4 µM
CC50 (A498; [3]): 52 µM
GI50 (SK-MEL-2): 1.68 µM
TGI (SK-MEL-2): 4.22 µM
CC50 (SK-MEL-2; [3]): 22.5 µM
GI50 (SF-268): 2.17 µM
TGI (SF-268): 5.77 µM
CC50 (SF-268; [3]): 27.7 µM
GI50 (HOP-92): 2.52 µM
TGI (HOP-92): 6.64 µM
CC50 (HOP-92; [3]): > 100 µM
growth at 10 µM (MDA-MB-468): -73.2%
GI50 (CCRF-CEM): 1.08 µM
TGI (CCRF-CEM): 4.1 µM
CC50 (CCRF-CEM; [3]): > 100 µM
growth at 10 µM (IGROV-1): -88.3%
GI50 (U-251): 1.61 µM
TGI (U-251): 2.96 µM
CC50 (U-251; [3]): 5.44 µM
GI50 (HCT-15): 1.71 µM
TGI (HCT-15): 3.72 µM
CC50 (HCT-15; [3]): 8.12 µM
GI50 (NCI-H226): 4.48 µM
TGI (NCI-H226): 21.6 µM
CC50 (NCI-H226; [3]): 63.7 µM
GI50 (MCF7): 1.53 µM
TGI (MCF7): 3.34 µM
CC50 (MCF7; [3]): 7.29 µM
GI50 (SNB-75): 2.03 µM
TGI (SNB-75): 5.2 µM
CC50 (SNB-75; [3]): 18.6 µM
GI50 (KM12): 1.96 µM
TGI (KM12): 5.54 µM
CC50 (KM12; [3]): 59.7 µM
GI50 (SN12C): 1.33 µM
TGI (SN12C): 3.17 µM
CC50 (SN12C; [3]): 7.56 µM
GI50 (NCI-H23): 1.44 µM
TGI (NCI-H23): 6.04 µM
CC50 (NCI-H23; [3]): > 100 µM
GI50 (UACC-257): 1.74 µM
TGI (UACC-257): 3.51 µM
CC50 (UACC-257; [3]): 7.09 µM
GI50 (SF-295): 1.9 µM
TGI (SF-295): 4.04 µM
CC50 (SF-295; [3]): 8.56 µM
GI50 (HOP-62): 1.28 µM
TGI (HOP-62): 3.31 µM
CC50 (HOP-62; [3]): 8.53 µM
GI50 (SK-OV-3): 7.71 µM
TGI (SK-OV-3): 22.5 µM
CC50 (SK-OV-3; [3]): 53.4 µM
GI50 (SF-539): 1.46 µM
TGI (SF-539): 2.94 µM
CC50 (SF-539; [3]): 5.91 µM
GI50 (NCI/ADR-RES): 1.86 µM
TGI (NCI/ADR-RES): 12.6 µM
CC50 (NCI/ADR-RES; [3]): > 100 µM
GI50 (UO-31): 1.62 µM
TGI (UO-31): 3.12 µM
CC50 (UO-31; [3]): 6.01 µM
GI50 (T47D): 1.39 µM
LC50 (T47D): 8.27 µM
TGI (T47D): 3.39 µM
GI50 (LOX IMVI): 0.82 µM
TGI (LOX IMVI): 2.13 µM
CC50 (LOX IMVI; [3]): 4.86 µM
